How the values were obtained:
Type in all cases: functional
[1] = system: Heligmosomoides polygyrus; experiment: Anthelmintic activity against mice, infected with parasite Nematospiroides dubius, at a dose of 62(ppm in feed)
In short: (§1)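 Compound was given in feed ad libitum from 24 h postinfection for 18 days, four mice per group. On day 19, N. dubius were counted in the duodenum and H. nana in the ileum. Result is % reduction of mean worm burden vs untreated control; ≤25% was recorded as 0.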

Rodentolepis nana [2] = experiment: The compound was tested for anthelmintic activity against mice, infected with parasite Hymenolepis nana at a dose of 62(ppm in feed); in short: as §1
[3] = system: Heligmosomoides polygyrus; experiment: Anthelmintic activity against mice, infected with parasite Nematospiroides dubius, at a dose of 125(ppm in feed); in short: as §1
Rodentolepis nana [4] = experiment: The compound was tested for anthelmintic activity against mice, infected with parasite Hymenolepis nana at a dose of 125(ppm in feed); in short: as §1
[5] = system: Heligmosomoides polygyrus; experiment: Anthelmintic activity against mice, infected with parasite Nematospiroides dubius, at a dose of 250 pm in feed); in short: as §1
[6] = system: Heligmosomoides polygyrus; experiment: Anthelmintic activity against mice, infected with parasite Nematospiroides dubius, at a dose of 125 (ppm in feed); in short: as §1
Rodentolepis nana [7] = experiment: The compound was tested for anthelmintic activity against mice, infected with parasite Hymenolepis nana at a dose of 250(ppm in feed); in short: as §1
Rodentolepis nana [8] = experiment: Anthelmintic activity against mice infected with parasite Hymenolepis nana at a dose of 125 ppm (in feed); in short: as §1
Rodentolepis nana [9] = experiment: The compound was tested for anthelmintic activity against mice, infected with parasite Hymenolepis nana at a dose of 875(ppm in feed); in short: as §1
[10] = system: Heligmosomoides polygyrus; experiment: Anthelmintic activity against mice, infected with parasite Nematospiroides dubius, at a dose of 875(ppm in feed); in short: as §1
Ascaris suum [11] = experiment: Effect on incorporation of [32Pi] by isolated Ascaris suum mitochondria at a concentration of 0 uM
In short: (§2)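 Body-wall muscle mitochondria from adult A. suum (4-5 mg protein) were preincubated for 5 min at 30 °C, pH 7.4, with inhibitor in 170 mM mannitol, 50 mM sucrose, 10 mM 32Pi-phosphate, 1 mM MgCl2, 0.4 mM ADP and 0.1 unit hexokinase. Reaction was started with 10 mM malate and stopped after 15 min with perchloric acid. 32P-organic phosphate and succinate were measured in extracts; duplicate runs.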

Ovis aries [12] = experiment: Anthelmintic activity against sheep, infected with Haemonchus contortus, at a dose of 30 mg/kg.
In short: (§3)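 Merino ewes and wethers (12-15 months, 25-35 kg) received L3 intraruminally on day 0. Susceptible strains: H. contortus 6000, O. circumcincta 8000, T. colubriformis 8000. Benzimidazole-resistant strains: 8000, 9000, 9000. Animals were allocated by day-27 fecal egg count (n = 4-7) and given a single intraruminal dose in 0.5% carboxymethylcellulose saline. Adult worms in abomasum and small intestine were counted on day 35. Result is mean % reduction vs untreated controls.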

Ovis aries [13] = experiment: Anthelmintic activity against sheep, infected with Haemonchus contortus, at a dose of 20 mg/kg.; in short: as §3
Ovis aries [14] = experiment: Anthelmintic activity against sheep, infected with Ostertagia circumcincta, at a dose of 30 mg/kg.; in short: as §3
Rodentolepis nana [15] = experiment: Anthelmintic activity against mice infected with parasite Hymenolepis nana at a dose of 62(ppm in feed).; in short: as §1
Ascaris suum [16] = experiment: Effect on succinate formation by isolated Ascaris suum mitochondria at a concentration of 3 uM; in short: as §2
Ovis aries [17] = experiment: Anthelmintic activity against sheep, infected with Ostertagia circumcincta, at a dose of 20 mg/kg.; in short: as §3
Ovis aries [18] = experiment: Anthelmintic activity against sheep, infected with Trichostrongylus colubriformis, at a dose of 30 mg/kg.; in short: as §3
Ascaris suum [19] = experiment: Effect on incorporation of [32Pi] by isolated Ascaris suum mitochondria at a concentration of 10 uM; in short: as §2
Ascaris suum [20] = experiment: Effect on succinate formation by isolated Ascaris suum mitochondria at a concentration of 0 uM; in short: as §2
Ovis aries [21] = experiment: Anthelmintic activity against sheep, infected with Trichostrongylus colubriformis, at a dose of 20 mg/kg.; in short: as §3
[22] = system: Heligmosomoides polygyrus; experiment: Anthelmintic activity against mice infected with parasite Nematospiroides dubius, at a dose of 62(ppm in feed).; in short: as §1
Ascaris suum [23] = experiment: Effect on succinate formation by isolated Ascaris suum mitochondria at a concentration of 10 uM; in short: as §2
Ascaris suum [24] = experiment: Effect on incorporation of [32Pi] by isolated Ascaris suum mitochondria at a concentration of 50 uM.; in short: as §2
Ascaris suum [25] = experiment: Effect on incorporation of [32Pi] by isolated Ascaris suum mitochondria at a concentration of 3 uM; in short: as §2
Ascaris suum [26] = experiment: Effect on succinate formation by isolated Ascaris suum mitochondria at a concentration of 25 uM; in short: as §2
Ascaris suum [27] = experiment: Effect on succinate formation by isolated Ascaris suum mitochondria at a concentration of 50 uM; in short: as §2
Ascaris suum [28] = experiment: Effect on incorporation of [32Pi] by isolated Ascaris suum mitochondria at a concentration of 25 uM; in short: as §2
[29] = system: Heligmosomoides polygyrus; experiment: Anthelmintic activity against mice, infected with parasite Nematospiroides dubius, at a dose of 31(ppm in feed); in short: as §1
Rodentolepis nana [30] = experiment: The compound was tested for anthelmintic activity against mice, infected with parasite Hymenolepis nana at a dose of 31(ppm in feed); in short: as §1
Rodentolepis nana [31] = experiment: The compound was tested for anthelmintic activity against mice, infected with parasite Hymenolepis nana at a dose of 1000(ppm in feed); in short: as §1
[32] = system: Heligmosomoides polygyrus; experiment: Anthelmintic activity against mice, infected with parasite Nematospiroides dubius, at a dose of 1000(ppm in feed); in short: as §1
[33] = system: Heligmosomoides polygyrus; experiment: Anthelmintic activity against mice, infected with parasite Nematospiroides dubius, at a dose of 31 p.p.m. in feed; in short: as §1
Rodentolepis nana [34] = experiment: The compound was tested for anthelmintic activity against mice, infected with parasite Hymenolepis nana at a dose of 125 p.p.m. in feed; in short: as §1
[35] = system: Heligmosomoides polygyrus; experiment: Anthelmintic activity against mice, infected with parasite Nematospiroides dubius, at a dose of 125 ppm in feed; in short: as §1
Rodentolepis nana [36] = experiment: The compound was tested for anthelmintic activity against mice, infected with parasite Hymenolepis nana at a dose of 31 p.p.m. in feed; in short: as §1

For `N#C/C(C(=O)Nc1ccc(C(F)(F)F)cc1)=C(/O)c1ccc(Br)cc1`, the Reduction [1] was 45%, the Reduction (Rodentolepis nana [2]) was 92% and the Reduction [3] was 99%. The Reduction (Rodentolepis nana [4]) was 100%.
In the case of `N#C/C(C(=O)Nc1ccc([N+](=O)[O-])cc1)=C(/O)c1ccc(C(F)(F)F)cc1`, the Reduction [5] is reported as 100%, the Reduction [6] is reported as 50% and the Reduction (Rodentolepis nana [7]) is reported as 100%. The Reduction (Rodentolepis nana [8]) was 0%.
`N#C/C(C(=O)Nc1ccc(C(F)(F)F)cc1)=C(/O)c1ccccc1` was tested, and the Reduction (Rodentolepis nana [9]) was 0% and the Reduction [10] was 0%.
`N#C/C(C(=O)Nc1ccc(C(F)(F)F)cc1)=C(/O)c1ccc(C(F)(F)F)cc1` was tested, and the EC (Ascaris suum [11]) was 0.39 uM 15min-1 mg-1, the Reduction (Ovis aries [12]) was 100% and the Reduction (Ovis aries [13]) was 100%. It also gave a Reduction (Ovis aries [14]) of 0%, a Reduction (Rodentolepis nana [15]) of 0% and an EC (Ascaris suum [16]) of 0.63 uM 15min-1 mg-1. The Reduction (Ovis aries [17]) was 66%, the Reduction (Ovis aries [18]) was 0% and the EC (Ascaris suum [19]) was 0.28 uM 15min-1 mg-1. For the same molecule, the EC (Ascaris suum [20]) was 0.48 uM 15min-1 mg-1, the Reduction (Ovis aries [21]) was 0% and the Reduction [22] was 100%. For the same molecule, the EC (Ascaris suum [23]) was 0.75 uM 15min-1 mg-1, the EC (Ascaris suum [24]) was 0.05 uM 15min-1 mg-1 and the EC (Ascaris suum [25]) was 0.35 uM 15min-1 mg-1. The EC (Ascaris suum [26]) was 0.86 uM 15min-1 mg-1, the EC (Ascaris suum [27]) was 1.17 uM 15min-1 mg-1 and the EC (Ascaris suum [28]) was 0.15 uM 15min-1 mg-1. It also gave a Reduction [29] of 76% and a Reduction (Rodentolepis nana [30]) of 0%.
Molecule `N#C/C(C(=O)Nc1ccccc1)=C(/O)c1ccccc1` has a Reduction (Rodentolepis nana [31]) of 0% and a Reduction [32] of 0%.
`COC(=O)Nc1nc2cc([S+]([O-])c3ccccc3)ccc2[nH]1` (stereo unspecified) [OXFENDAZOLE] was tested, and the Reduction [33] was 100%, the Reduction (Rodentolepis nana [34]) was 100% and the Reduction [35] was 100%. For the same molecule, the Reduction (Rodentolepis nana [36]) was 0%.
